# Source: PubChem
# ZTA DNA inh = blocks Epstein-Barr virus ZTA, an EBNA-1 counter-screen; inhibition, % at 11 µM; AID 2234; ZTA-DNA binding, fluorescence polarization; P03206; 0.15% of 320,000 active; in the data active = inhibition above about 33%
# Target sequence (P03206 whole entry, looked up): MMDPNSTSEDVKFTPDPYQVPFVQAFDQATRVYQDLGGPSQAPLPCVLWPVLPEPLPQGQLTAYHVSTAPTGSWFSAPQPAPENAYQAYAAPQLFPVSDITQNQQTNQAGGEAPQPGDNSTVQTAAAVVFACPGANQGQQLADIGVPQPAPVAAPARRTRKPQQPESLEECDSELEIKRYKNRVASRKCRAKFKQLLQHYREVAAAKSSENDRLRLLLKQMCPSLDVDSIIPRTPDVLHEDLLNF
# PfM18AAP inh = PfM18AAP enzyme inhibition; recombinant PfM18AAP, H-Glu-NHMec fluorogenic cleavage; inhibition, % at 7.35 µM; 1.2% of 290,000 active; AID 1822;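 active = inhibition above the campaign mean inhibition over all tested compounds plus 3 SD, cut at about 28% in these data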;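 also: 0% = plate median of test compound wells and 100% = 2 mM ZnCl2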
# ALR inh = inhibitors of human sulfhydryl oxidase ALR; purified ALR, DTT oxidation, H2O2 HRP-luminol luminescence; 3.8% of 290,000 active; inhibition, % (test concentration not listed); AID 485317;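 active = mean replicate inhibition above about 79%, with every replicate also reaching it, limit read from the data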
# Target sequence (P55789 whole entry, looked up): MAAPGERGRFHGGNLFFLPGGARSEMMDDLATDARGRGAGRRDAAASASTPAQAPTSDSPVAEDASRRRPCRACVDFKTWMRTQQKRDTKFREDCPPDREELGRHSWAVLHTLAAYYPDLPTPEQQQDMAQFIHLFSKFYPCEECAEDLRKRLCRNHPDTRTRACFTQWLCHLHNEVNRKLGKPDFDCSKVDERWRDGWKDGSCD
# EBNA-1 inh = blocks EBNA-1 binding to DNA. EBNA-1 DNA binding, fluorescence polarization. inhibition, % at 14.8 µM. 0.34% of 300,000 active; in the data active = inhibition above about 28%
# HCV core dimer = HCV core protein dimerization inhibition; 0.33% of 300,000 active; TR-FRET GST/Flag-core106 dimerization, 1536-well; inhibition, % at 5 µM;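 active = inhibition above the mean of all tested compounds plus 3 SD, set per screening campaign, cut at about 45% in these data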
#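 System: GST/Flag-tagged HCV core106 proteins. Incubation: compound-protein-antibody incubation 4 h at 22.5 °C. Technique: HTRF with 340 nm excitation, 617/671 nm emission. Medium: KF-containing HEPES buffer, pH 7.45, DTT, CHAPS, BSA. Read-out: inhibition (%) from 671 over 617 nm ratio. Also added: Eu(K)-anti-GST 90 ng/mL plus XL665-anti-Flag 1 µg/mL.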
# NS3 helicase inh = HCV NS3 helicase inhibition; NS3 helicase DNA unwinding, Cy5 molecular beacon fluorescence; inhibition, % at 10.9 µM; 0.56% of 290,000 active;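 active = inhibition above the mean of all tested compounds plus 3 SD, set per campaign, cut at about 35% in these data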;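 also: 0% = DMSO wells and 100% = thioflavine S control wells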
#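 System: HCV NS3 helicase fragment; control set: DMSO and thioflavine S; technique: Cy5 fluorescence at 0 and 60 min, beacon hairpin quenching; reagent: beacon DNA duplex substrate plus ATP; replicates: singlicate; schedule: 1 h reaction at 25 °C, ATP-initiated; medium: MOPS buffer pH 6.5 with MgCl2, DTT, Tween20, BSA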
# NS3 helicase cf = confirmation of Hepatitis C virus NS3 helicase inhibitors; AID 1943; shares compounds with NS3 helicase inh; 31% of 1,600 active; inhibition, % at 10.9 µM; NS3 helicase DNA unwinding, Cy5 molecular beacon fluorescence;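 active = inhibition above the mean of all tested compounds plus 3 SD, cutoff set per campaign, cut at about 36% in these data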
# FID counter trip = counter-screen for HCV NS3 helicase inhibitors: DNA intercalator displacement; shares compounds with NS3 helicase inh; DNA fluorescent intercalator displacement, fluorescence; inhibition, % at 7.9 µM; 4% of 1,600 active; AID 1945; in the data active = inhibition above about 37%;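 also: 0% = vehicle and 100% = reference compound; higher means more displacement of ethidium bromide from the DNA hairpin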
# The depositor's hits bear a star; / = no result shown; + = active, no number. Only some compounds are listed: those with a hit (about 5.2% of all), similar ones and a draw of the others.
SMILES,ZTA DNA inh,PfM18AAP inh,ALR inh,EBNA-1 inh,HCV core dimer,NS3 helicase inh,NS3 helicase cf,FID counter trip
CCS(=O)(=O)C1=NN2C(=N)/C(=C\c3ccc(SCc4ccco4)o3)C(=O)N=C2S1,/,21,/,/,/,37*,65*,22
COc1ccc(N(C(=O)c2ccc(S(=O)(=O)N3CCCC3)cc2)C2C=CS(=O)(=O)C2)cc1 (centres undefined),-7,6,-2,0,7,-2,/,/
CCCOc1ccc(/C=c2\sc3nc(-c4ccco4)nn3c2=O)cc1OCC,-1,-2,1,-6,10,42*,-12,-2
Cc1ccc(C(=O)CSc2nc(O)cc(=O)[nH]2)cc1C,-4,-2,/,0,-3,20,/,/
O=C(Nc1cccc2nsnc12)c1ccc(-c2cccc(Cl)c2)o1,-2,-27,-38,-2,21,40*,-8,3
O=C(CSCc1cc(=O)n2nc(C3CC3)sc2n1)Nc1ccc(F)cc1,-3,-3,47,1,-4,3,/,/
CCN(c1ccc(OC)cc1)S(=O)(=O)c1ccc2c(c1)CCN2C(=O)CCC(=O)O,19,-10,-2,-8,-3,-3,/,/
CC(=O)Nc1ccc(S(=O)(=O)Nc2nc3ccccc3nc2Nc2ccc(S(N)(=O)=O)cc2)cc1,-4,4,-6,-10,-14,6,/,/
COc1cc(/C=C2/C(=O)NN(c3cccc(C)c3)C2=O)ccc1OC(=O)c1ccco1,16,2,11,10,5,40*,33,3
c1ccc(-c2nc(NCc3cccs3)c3ccccc3n2)cc1,15,2,-1,6,10,-33,/,/
N=C1S/C(=C\c2ccco2)C(=O)N1c1ccc2c(c1)OCO2,3,4,-14,2,25,40*,-20,2
COc1ccc(-c2csc(NC(=O)c3ccccc3Br)c2C(=O)O)cc1,4,7,60,9,15,41*,59*,-18
O=C(O)CC(C(=O)O)N1C(=O)/C(=C/C=C/c2ccco2)SC1=S (centres undefined),92*,31*,-21,36*,-12,74*,87*,-3
Cc1cc(NC(=O)C2CC(=O)N(c3ccccc3C)C2)no1 (centres undefined),-6,-6,-5,-15,-4,36*,-9,0
COc1cc(/C=C2\SC(=O)N(CC(=O)Nc3ccc(C)cc3)C2=O)cc(Cl)c1OCC(=O)O,-5,7,6,5,13,43*,62*,19
Cc1cc(C(=O)CSc2nnc(-c3ccco3)o2)c(C)n1CC1COc2ccccc2O1 (centres undefined),/,26,/,/,/,42*,1,-41
Cn1cccc1Cc1nnc(SCC(=O)Nc2nc3ccccc3s2)n1CCc1ccccc1,-10,7,/,22,-6,52*,5,-21
O=C(O)CSc1cc(NS(=O)(=O)c2ccc(Br)cc2)c2ccccc2c1O,9,16,19,13,-13,55*,70*,26
COC(=O)c1cc(OC)c(OC)cc1N=CC1=C(O)CC(C)(C)CC1=O,-13,-5,-4,4,-8,-6,/,/
CCCCc1cc(=O)oc2cc(OC(C)C(=O)NCCN3CCOCC3)c(Cl)cc12 (centres undefined),-5,0,1,-13,-4,8,/,/
COc1cc(C=C(c2nc3ccccc3s2)c2nc3ccccc3s2)cc(OC)c1O,-4,8,/,-8,16,39*,-27,-8
Cc1ccnc2nc(C(=O)OCC(=O)N(CC(C)C)C3CCS(=O)(=O)C3)nn12 (centres undefined),8,/,/,/,/,/,/,/
COc1ccc(C(C(=O)NCC2CCCO2)N(Cc2ccccc2)C(=O)CNC(=O)c2ccco2)cc1OC (centres undefined),-4,-4,47,-18,-9,9,/,/
Oc1ccc(N=Nc2cccc(C(F)(F)F)c2)cc1C=Nc1ccc(N2CCOCC2)cc1,-3,0,11,-1,-3,45*,1,39*
Cn1c(-c2ccsc2)c(-c2cccs2)c2cc(Br)ccc21,14,/,-1,/,/,/,/,/
SMILES,ZTA DNA inh,PfM18AAP inh,ALR inh,EBNA-1 inh,HCV core dimer,NS3 helicase inh,NS3 helicase cf,FID counter trip
CC(=O)c1cccc(CN2CCC(C(=O)Nc3ccc(-c4cccc(C)c4)cc3)CC2)c1,16,-7,-4,-4,-8,-64,/,/
Cc1cc(C)c[n+](-c2[nH]c(=O)sc2/C=N/N=C(\[O-])c2cccnc2)c1,4,11,-7,-7,-8,36*,-11,2
CC1CCc2c(sc3nc(SCC(=O)O)n(-c4ccccc4)c(=O)c23)C1 (centres undefined),2,3,3,-5,4,37*,15,-16
CC(CCc1ccco1)NC(=O)CCc1nnc2ccc(NCc3ccccc3Cl)nn12 (centres undefined),-22,5,-9,-1,17,61*,4,-2
O=C1CC(c2ccc(Cl)cc2)CC(=O)C1CS(=O)(=O)c1ccccc1 (centres undefined),-20,-9,17,-7,6,36*,70*,-14
Cc1cc(-c2csc(NC(=O)c3ccc(=O)[nH]c3)n2)c(C)n1Cc1ccccc1,7,-1,-7,-4,55*,74*,21,4
O=C(CSc1nc(O)c(C2CCCCC2)c(=O)[nH]1)Nc1ccccc1Cl,-3,7,/,1,6,9,/,/
COc1ccccc1NC(=O)c1sc2nc(-c3ccco3)ccc2c1N,4,9,-4,-7,29,49*,1,17
CC1CCN(C(=O)CN2C(=O)C(=O)N(C)C2=O)c2ccccc2S1 (centres undefined),-1,/,/,/,/,/,/,/
Cc1ccccc1CN1C(=O)CS/C1=N/N=C/c1ccco1,0,5,-5,9,10,45*,-17,-18
COc1cc2c(cc1OC)C(c1cc(Br)c(OC)c(OC)c1)CC(=O)N2 (centres undefined),/,-1,-14,/,/,0,/,/
COc1ccc(S(=O)(=O)N2CCCCC2)cc1NC(=O)c1ccc(N2CCCC2=O)cc1,3,/,-2,/,/,/,/,/
COc1cccc(-c2coc3c(C)c4oc(=O)c(CC(=O)O)c(C)c4cc23)c1,8,9,/,2,2,44*,59*,-10
CC(C)CSC1=NSC2=NC(=O)/C(=C\c3ccccc3)C(=N)N12,5,-12,/,5,7,43*,69*,8
COc1ccc(CCNc2nc(-c3ccc(O)cc3)cs2)cc1OC,-5,7,1,-13,-15,34,/,/
NS(=O)(=O)c1cccc(NC(=O)c2ccno2)c1,1,1,-4,2,3,-10,/,/
